Experimental data as given in ChEMBL document CHEMBL1144557, “The novel C-5 aryl, alkenyl, and alkynyl substituted uracil derivatives of L-ascorbic acid: synthesis, cytostatic, and antiviral activity evaluations” (Bioorg Med Chem, 2007).
Values after ≈ are worked out from the molar mass of the structure shown.

Assays:
L1210 = assay: Antiproliferative activity against mouse L1210 cells; type: functional, cell-based
In short: (§1)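 Suspension cells seeded at 50 × 10³ cells/well with a range of test compound concentrations. Cell number counted with a Coulter counter after 2 days (L1210) or 3 days (Molt4/C8, CEM). IC50 is the concentration that cuts cell growth by 50% versus untreated controls, read from plots of cell number (% of control) against concentration.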

[1] = Antiproliferative activity against human Molt4/C8 cells; type: functional, cell-based; settings: MOLT-4; in short: as §1
WI-38 = assay: Antiproliferative activity against human WI38 cells after 72 hrs by MTT assay; type: functional, cell-based; settings: WI-38, 72 h
In short: (§2)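 Monolayers grown in DMEM with 10% FBS, 2 mM L-glutamine and penicillin/streptomycin at 37 °C, 5% CO2. Seeded at 1 × 10⁴–3 × 10⁴ cells/mL on day 0. Compounds from 0.04 M DMSO stocks added at five 10-fold dilutions (10⁻⁸–10⁻⁴ M final), with matched DMSO controls, for 72 h. MTT added for 4 h, formazan dissolved in DMSO, absorbance read at 570 nm. Percentage growth calculated against time-zero and untreated OD. IC50 is 50% inhibition of proliferation.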

HeLa = assay: Antiproliferative activity against human HeLa cells after 72 hrs by MTT assay; type: functional, cell-based; in short: as §2
SW-620 = assay: Antiproliferative activity against human SW620 cells after 72 hrs by MTT assay; type: functional, cell-based; settings: SW-620, 72 h; in short: as §2
[2] = system: Vesicular stomatitis virus; assay: Antiviral activity against in Vesicular stomatitis virus- induced cytopathogenicity in HeLa cells; type: functional
CCRF-CEM = assay: Antiproliferative activity against human CEM cells; type: functional, cell-based; in short: as §1
MIA PaCa-2 = assay: Antiproliferative activity against human MiaPaCa2 cells after 72 hrs by MTT assay; type: functional, cell-based; in short: as §2
MCF7 = assay: Antiproliferative activity against human MCF7 cells after 72 hrs by MTT assay; type: functional, cell-based; settings: MCF7, 72 h; in short: as §2
Coxsackievirus B4 = assay: Antiviral activity against Coxsackie virus B4-induced cytopathogenicity in Vero cells; type: functional; settings: Enterovirus B
Human alphaherpesvirus 1 [3] = assay: Antiviral activity against HSV1 TK- KOS ACV-induced cytopathogenicity in E6SM cells; type: functional; settings: Human alphaherpesvirus 1, KOS
Sindbis virus = assay: Antiviral activity against Sindbis virus-induced cytopathogenicity in Vero cells; type: functional
[4] = Cytotoxicity against E6SM cells; type: cell-based; settings: human, read-out: MCC
In short: (§3)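 Cells seeded at 5 × 10³ cells/well and exposed to medium containing a range of test compound concentrations. After 3 days at 37 °C, cell morphology examined microscopically. Reported as minimum cytotoxic concentration (MCC), the concentration causing a microscopically detectable alteration of normal cell morphology.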

Human alphaherpesvirus 2 [5] = assay: Antiviral activity against HSV2 G-induced cytopathogenicity in E6SM cells; type: functional; settings: Human alphaherpesvirus 2, G
Human alphaherpesvirus 1 [6] = assay: Antiviral activity against HSV1 KOS-induced cytopathogenicity in E6SM cells; type: functional; settings: Human alphaherpesvirus 1, KOS
HEp-2 = assay: Antiproliferative activity against human Hep2 cells after 72 hrs by MTT assay; type: functional, cell-based; settings: HEp-2, 72 h; in short: as §2
Punta Toro virus = assay: Antiviral activity against Punta Toro virus-induced cytopathogenicity in Vero cells; type: functional
[7] = system: Vesicular stomatitis virus; assay: Antiviral activity against in Vesicular stomatitis virus-induced cytopathogenicity in E6SM cells; type: functional
Human alphaherpesvirus 1 [8] = assay: Antiviral activity against HSV1 KOS-induced cytopathogenicity in HEL cells; type: functional; settings: Human alphaherpesvirus 1, KOS
[9] = system: Vesicular stomatitis virus; assay: Antiviral activity against in Vesicular stomatitis virus-induced cytopathogenicity in HEL cells; type: functional
[10] = Cytotoxicity against HEL cells; type: cell-based; settings: human; in short: as §3
Human alphaherpesvirus 1 [11] = assay: Antiviral activity against HSV1 TK- KOS ACV -induced cytopathogenicity in HEL cells; type: functional; settings: Human alphaherpesvirus 1, KOS
Human alphaherpesvirus 2 [12] = assay: Antiviral activity against HSV2 G-induced cytopathogenicity in HEL cells; type: functional; settings: Human alphaherpesvirus 2, G
[13] = Homo sapiens, MIA PaCa-2, 72 h, read-out: IC50

Compound | IC50 (L1210) [µM] | IC50 [1] [µM] | IC50 (WI-38) [µM] | IC50 (HeLa) [µM] | IC50 (SW-620) [µM] | MIC [2] [µM] | IC50 (CCRF-CEM) [µM] | IC50 (MIA PaCa-2; [13]) [µM] | IC50 (MCF7) [µM] | MIC (Coxsackievirus B4) [µM] | MIC (Human alphaherpesvirus 1 [3]) [µM] | MIC (Sindbis virus) [µM] | MCC [4] [µM] | MIC (Human alphaherpesvirus 2 [5]) [µM] | MIC (Human alphaherpesvirus 1 [6]) [µM] | IC50 (HEp-2) [µM] | MIC (Punta Toro virus) [µM] | MIC [7] [µM] | other results
O=C1O/C(=C\Cn2cc(-c3ccccc3)c(=O)[nH]c2=O)C(OCc2ccccc2)=C1OCc1ccccc1 | 142 | 159 | 28 | 25 | 21 | > 157 | 122 | 18 | 18 | > 157 | > 157 | > 157 | 787 | > 157 | > 157 | 22 | > 157 | 157 (≈ 79.8 µg/mL) | –
O=C1O/C(=C(\Br)Cn2c(Br)c(/C=C/Br)c(=O)[nH]c2=O)C(OCc2ccccc2)=C1OCc1ccccc1 | 32 | 110 | 49 | 22 | ≥ 100 | > 116 | 91 | 20 | 15 | > 116 | > 116 | > 116 | 578 | > 116 | > 116 | 22 | > 116 | > 116 | –
C#Cc1cn(C/C=C2\OC(=O)C(O)=C2O)c(=O)[nH]c1=O | 15 | 37 | 11 | 13 | 17 | > 4 | 23 | 13 | 13 | > 4 | – | > 4 | – | – | – | 12 | 4 (≈ 1.1 µg/mL) | – | MIC (Human alphaherpesvirus 1 [8]): > 4 µM; MIC [9]: > 4 µM; MCC [10]: 20 µM; MIC (Human alphaherpesvirus 1 [11]): > 4 µM; MIC (Human alphaherpesvirus 2 [12]): > 4 µM
CC#Cc1cn(C/C=C2\OC(=O)C(OCc3ccccc3)=C2OCc2ccccc2)c(=O)[nH]c1=O | 0.47 | 0.78 | 0.2 | 0.2 | 0.3 | 1.6 (≈ 0.753 µg/mL) | 0.77 | – | 0.2 | 1.6 (≈ 0.753 µg/mL) | > 0.4 | 1.6 (≈ 0.753 µg/mL) | 2 | > 0.4 | > 0.4 | 0.7 | > 1.6 | > 0.4 | IC50 (MIA PaCa-2; mia paca-2): 0.5 µM
O=C1O/C(=C\Cn2cc(-c3cccs3)c(=O)[nH]c2=O)C(OCc2ccccc2)=C1OCc1ccccc1 | 142 | 150 | 19 | 18 | 21 | > 156 | 117 | 16.5 | 17 | > 156 | > 6.4 | > 156 | 780 | > 156 | > 156 | 18 | > 156 | > 156 | –
O=C1O/C(=C\Cn2cc(-c3ccc(Cl)o3)c(=O)[nH]c2=O)C(OCc2ccccc2)=C1OCc1ccccc1 | 165 | 158 | > 100 | ≥ 100 | > 100 | > 150 | 162 | ≥ 100 | ≥ 100 | > 150 | > 150 | > 150 | 752 | > 150 | > 150 | > 100 | > 150 | 150 (≈ 79.9 µg/mL) | –
C=Cc1cn(C/C=C2\OC(=O)C(O)=C2O)c(=O)[nH]c1=O | 309 | 309 | 36 | 40 | > 100 | > 120 | 284 | ≥ 100 | 36 | > 29 | > 144 | > 29 | 720 | > 144 | > 144 | 46 | > 29 | > 144 | –
O=C1O/C(=C\Cn2cc(C#Cc3ccccc3)c(=O)[nH]c2=O)C(OCc2ccccc2)=C1OCc1ccccc1 | 108 | 108 | > 100 | > 100 | > 100 | > 200 | 101 | > 100 | 55 | > 200 | > 40 | 120 (≈ 63.9 µg/mL) | 200 | > 40 | > 40 | > 100 | > 200 | > 40 | –
O=C1O/C(=C\Cn2cc(/C=C/Br)c(=O)[nH]c2=O)C(OCc2ccccc2)=C1OCc1ccccc1 | 196 | ≥ 200 | 38 | 45 | > 100 | > 150 | 233 | > 100 | 40 | > 150 | > 150 | > 150 | 746 | > 150 | > 150 | 40 | > 150 | 150 (≈ 80.6 µg/mL) | –
